Sampled rows, rich in hits. Any-hit rate of the full collection: about 1.7%.
Ecoli rRNA inh = reduced GFP signal of wild-type E. coli, primary screen, bacterial rRNA inhibitor project, GFP/RFP fluorescence, OD600, single point; E. coli WT GFP vs humanized-ribosome RFP mutants, 24 h; stronger effect = lower value; DMSO median 0, no signal -100; GFP signal change (wild-type ribosome), % (concentration not given with the values); hit rate 1.6% among 350,000;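 active means significant combined selectivity score with lowered wild-type GFP, culture density cut under 30%, mutant RFP and density less affected; inactive means any of these conditions unmet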
Cneo AK release = Cryptococcus neoformans cell lysis inducers, primary screen, AK release luminescence, single concentration; C. neoformans lysis, adenylate kinase release luminescence, 4 h; normalised: neutral wells 0, clomiphene wells 100; lysis activity, % at 15 µM; hit rate 0.2% among 360,000; AID 651654, 2012;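 active means mean lysis activity across replicates of at least 80%, whatever share of replicates individually reach that level; inactive means mean lysis activity below 80%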
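Test system: log-phase Cryptococcus neoformans yeast cells; Quantity: yeast cell density of 5 × 10^6 cells/mL; Buffer or medium: YPD; Doses: single compound concentration per well; Timing: 4 h at 37 °C static, read 1 h later; Measured by: AK luminescence; Read-out basis: lysis from increased AK signal; Control set: Clomiphene as positive control.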
F508del corr = F508del CFTR correction, initial screen, CFBE line, single point; CFBE cells, YFP halide quenching; stimulated with forskolin plus potentiator P3; % fluorescence drop versus neutral controls; activity (quench increase), % at 7.58 µM; AID 720511, 2013; hit rate 0.36% among 350,000;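 active means mean added fluorescence quench of at least 8% versus neutral control, with both replicates also reaching 8%; inconclusive means only one of the mean or replicate conditions met; inactive means mean below 8% and not both replicates reaching 8%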;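 further: cells transiently co-express mutant CFTR-F508del with the halide-sensitive YFP; corrector assay measuring rescue of mutant channel to the surface after 24 h compound exposure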
CaV13 ICDI inh = Primary screen for inhibitors of IQ motif and Ca2+-dependent inactivation inhibitor domain binding in CACNA1D, Förster resonance energy transfer in living cells, …. AID 743397. HEK cells, CFP/YFP FRET ICDI-IQ, plate reader, 10 min; percent FRET-ratio fall versus neutral wells. hit rate 0.098% among 340,000. inhibition, % at 12.3 µM;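 active means mean replicate inhibition of at least 30% and at least 1% of replicates passing that level; inconclusive means only one of the two criteria is met; inactive means neither criterion is met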
AID977621 = growth inhibition of wild-type GFP E. coli, dose response, H69 mutant RFP, cherry-pick; shares compounds with Ecoli rRNA inh; E. coli wild-type GFP strain growth, fluorescence, 24 h; activity change, negative = inhibition at 50 µM; 1,900 tested, under 10 active; AID 977621, 2014;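 active means Wild-type ribosome reporter drop at least double the humanized mutant ribosome reporter drop, growth loss under a set limit; inconclusive means no clear call, values can overlap the other calls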;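 further: wild-type GFP and H69 mutant RFP strains grown together 50/50 in each well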
AID977628 = E. coli growth inhibition, wild-type GFP versus h24 humanized RFP strain, dose response, h24 mutant RFP vs wild-type GFP, cherry-pick | AID 977628, 2014 | shares compounds with Ecoli rRNA inh | activity change, negative = inhibition at 50 µM | E. coli WT GFP strain growth, fluorescence, 24 h | 1,900 tested, under 10 active;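 active means compound lowering the normal-ribosome reporter at least twice as much as the humanized-ribosome reporter, growth loss under a set limit; inconclusive means no clear call, values can overlap the other calls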;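 further: wild-type GFP and h24 humanized RFP strains co-cultured 1 to 1 per well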
Each line names hits and unclear results; the compound was inactive in the other large screens (follow-up assays come after a bar, where shown); ! = not active in a repeat.

COC(=O)c1cc2c(c3c4cc(F)ccc4n(S(=O)(=O)c4ccccc4)c13)C(=O)N(Cc1ccco1)C2	Ecoli rRNA inh -18 (no result: Cneo AK release) | AID977621 inactive | AID977628 inconclusive
C[C@@H]1CN([C@@H](C)CO)C(=O)c2cccc(NC(=O)c3nc4ccccc4s3)c2O[C@@H]1CN(C)CC1CC1	Ecoli rRNA inh -28! | AID977621 inactive | AID977628 inactive
C[C@H](CO)N1C[C@H](C)[C@@H](CN(C)Cc2ccc(Oc3ccccc3)cc2)Oc2ccc(NC(=O)Nc3ccccc3)cc2CC1=O	none (no result: CaV13 ICDI inh)
Cc1ccccc1S(=O)(=O)N1CCCCN2[C@@H](CO)[C@H](c3ccc(-c4ccccc4)cc3)[C@@H]2C1	none (no result: Ecoli rRNA inh, CaV13 ICDI inh)
O=C(NC1CCCCC1)C(c1cccc2ccccc12)n1c(=O)c(-c2ccco2)nc2ccccc21 (stereo not drawn)	Ecoli rRNA inh -23 (no result: Cneo AK release) | AID977621 inactive | AID977628 inactive
CC(=O)N1[C@@H]2Cn3c(ccc(C4=CCCC4)c3=O)[C@H]1[C@@H](C(=O)NC1CCCCC1)[C@@H]2CO	none (no result: CaV13 ICDI inh)
CN(C)S(=O)(=O)c1ccc2oc(SCC(=O)NCC(F)(F)F)nc2c1	Ecoli rRNA inh -14.4 (no result: F508del corr) | AID977621 inconclusive | AID977628 inactive
O=S(=O)(c1cccc(-c2nc3ccccc3s2)c1)N1CCCC1	Ecoli rRNA inh -22.1 | AID977621 inactive | AID977628 inconclusive
C[C@H]1CN([C@@H](C)CO)S(=O)(=O)c2ccc(-c3cccnc3)cc2O[C@H]1CN(C)C(=O)c1cccc(F)c1	none (no result: CaV13 ICDI inh)
COc1cc(/C=N/NC(=O)c2cc(-c3cccn3C)n[nH]2)cc(OC)c1OC	none (no result: Ecoli rRNA inh, F508del corr)
CC=Cc1ccc2n(c1=O)C[C@@H]1[C@@H](CO)[C@H](C(=O)NCCc3cn(C)cn3)N(C(=O)CC)[C@H]21 (mixture of isomers)	none (no result: Cneo AK release, CaV13 ICDI inh)
NC(=O)CSc1nnc(-c2ccccc2Br)n1-c1cccc(C(F)(F)F)c1	none (no result: Ecoli rRNA inh, F508del corr)
COC(=O)c1cc2c(c3c4cc(OC)ccc4n(C(=O)c4ccccc4)c13)C(=O)N(Cc1ccco1)C2	Ecoli rRNA inh -14 (no result: Cneo AK release) | AID977621 inactive | AID977628 inactive
Cc1ccc(S(=O)(=O)Nc2ccc3c(c2)C(=O)N([C@H](C)CO)C[C@H](C)[C@@H](CN(C)S(C)(=O)=O)OCCCC[C@H](C)O3)cc1	none (no result: CaV13 ICDI inh)
O=C(O)c1sccc1Oc1ccc(NS(=O)(=O)c2ccc(Cl)cc2)cc1	none (no result: Cneo AK release)
CCCNC(=O)C[C@@H]1CC[C@@H]2[C@H](COC[C@@H](O)CN2Cc2ccccc2F)O1	none (no result: CaV13 ICDI inh)
NC(=O)c1cc(C(=O)Cc2ccccc2)c[nH]1	none
CN(C(=O)COC(=O)CSc1ccc(C(N)=O)cc1[N+](=O)[O-])C1CCCCC1	Ecoli rRNA inh -16 | AID977621 inactive | AID977628 inactive
CN(C)C(=O)C[C@H]1CC[C@@H](NC(=O)c2ccc(F)cc2)[C@H](CO)O1	none (no result: CaV13 ICDI inh)
S=c1nc(-c2cc(Cl)cc(Cl)c2)[nH][nH]1	Ecoli rRNA inh -16.7 (no result: Cneo AK release, F508del corr) | AID977621 inactive | AID977628 inconclusive
O=C(NCc1ccc2c(c1)OCO2)C1CCC(=O)N1C1CCCCC1 (stereo not drawn)	Ecoli rRNA inh -23.4 | AID977621 inactive | AID977628 inconclusive
COc1ccc(C(CC(=O)c2ccc(C)cc2)Sc2ccccc2N)cc1 (stereo not drawn)	none
CCCCc1ccc(S(=O)(=O)Nc2ccc(C)c(NS(C)(=O)=O)c2)cc1	Ecoli rRNA inh -35 | AID977621 inactive
c1ccc(Sc2ncnc3ccccc23)cc1	Ecoli rRNA inh -18 | AID977628 inconclusive
COc1cc(NC(=O)c2ccc(Cl)cc2)c(OC)cc1NC(=O)CN1CCCCC1	Ecoli rRNA inh -26.3 (no result: Cneo AK release) | AID977621 inactive | AID977628 inactive
COC(=O)c1cc(C(=O)Cc2ccccc2)c[nH]1	Ecoli rRNA inh -22 (no result: Cneo AK release) | AID977621 inactive
CS(=O)(=O)N1C[C@@H]2C(c3ccc(-c4ccc(F)cc4)cc3)[C@H](C1)N2CC1CC1 (stereo partly drawn)	none (no result: Cneo AK release, F508del corr, CaV13 ICDI inh)
CCOc1ccc2nc(SCC(=O)Nc3nonc3C)[nH]c2c1	Ecoli rRNA inh -20.4 (no result: Cneo AK release) | AID977621 inactive | AID977628 inactive
